{
  "source": "paper PMC6108325",
  "about": "(Bioorganic & medicinal chemistry, 2014)",
  "key": {"[1]": {"system": "S. aureus LAC Δpyk::Erm^R", "experiment": "Bacterial killing assay, PK-deficient mutant", "format": "cell-based, Staphylococcus aureus", "details": "1.6 μM"}, "[2]": {"system": "S. aureus ATCC 29213", "experiment": "In vitro susceptibility testing", "format": "cell-based, Staphylococcus aureus"}, "[3]": {"system": "Wild-type S. aureus LAC", "experiment": "Bacterial killing assay, wild type", "format": "cell-based, Staphylococcus aureus", "details": "1.6 μM, aerobic growth in BHI"}, "[4]": {"molecular_target": "MRSA PK (Staphylococcus aureus, UniProt Q6GG09)", "sequence (Q6GG09 whole entry)": "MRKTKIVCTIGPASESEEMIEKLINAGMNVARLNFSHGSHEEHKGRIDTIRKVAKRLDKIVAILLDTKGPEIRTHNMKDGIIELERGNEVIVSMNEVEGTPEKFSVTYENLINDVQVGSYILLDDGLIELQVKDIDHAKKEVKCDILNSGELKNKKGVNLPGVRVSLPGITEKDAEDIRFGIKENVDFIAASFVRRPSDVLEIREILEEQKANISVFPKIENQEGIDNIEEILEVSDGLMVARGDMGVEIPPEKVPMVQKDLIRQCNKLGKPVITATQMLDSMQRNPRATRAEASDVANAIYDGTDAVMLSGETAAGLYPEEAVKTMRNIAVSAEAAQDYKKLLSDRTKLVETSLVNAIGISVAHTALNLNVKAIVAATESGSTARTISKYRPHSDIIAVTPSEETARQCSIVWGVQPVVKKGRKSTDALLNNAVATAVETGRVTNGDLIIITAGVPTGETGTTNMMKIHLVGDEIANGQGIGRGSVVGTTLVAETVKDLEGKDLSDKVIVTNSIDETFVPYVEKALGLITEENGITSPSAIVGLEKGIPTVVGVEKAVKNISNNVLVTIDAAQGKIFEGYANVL", "experiment": "MRSA PK enzyme inhibition assay", "format": "biochemical, methicillin-resistant Staphylococcus aureus", "details": "for fold decrease in activity compared to 10a: MRSA PK inhibition relative to 10a; for fold more potent than 33c: MRSA PK inhibition relative to 33c", "in_short": "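His-tagged recombinant MRSA pyruvate kinase construct, prepared as in earlier work. […] IC50 was calculated from a triplicate 15-point titration. Where no IC50 was obtained, % inhibition at the highest concentration tested was reported.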"}, "[5]": {"system": "S. aureus (ATCC29213)", "experiment": "MIC in absence and presence of efflux inhibitor verapamil", "format": "cell-based, Staphylococcus aureus"}, "[6]": {"system": "MRSA strain MW2 (USA400)", "experiment": "In vitro susceptibility testing", "format": "cell-based, methicillin-resistant Staphylococcus aureus", "details": "CAMHB"}, "[7]": {"details": "Staphylococcus aureus, ATCC29213"}, "[8]": {"details": "Staphylococcus aureus, ATCC29213, absence of verapamil"}},
  "note": "pIC50: −log10 of the molar value.",
  "data": [
    {"compound": "Clc1ccc2[nH]c(-c3cc4ccc(Br)cc4[nH]3)cc2c1", "note": "[10d, 6′-Bromo-5-chloro-1H,1′H-2,2′-biindole]", "values": [
      {"measurement": "bactericidal effect", "setting": "[1]; TSB without glucose + 1% sodium pyruvate (TSB-G+P)", "result": "unable to kill"},
      {"measurement": "bactericidal effect", "setting": "[1]; aerobic growth in BHI", "result": "merely acted statically"},
      {"measurement": "MIC", "setting": "[2]; [7]", "result": 0.3, "unit": "µg/mL"},
      {"measurement": "bactericidal effect", "setting": "[3]", "result": "highly bactericidal"}
    ]},
    {"compound": "Brc1ccc2cc(-c3cc4ccccc4o3)[nH]c2c1", "note": "[22b, 2-(Benzofuran-2-yl)-6-bromo-1H-indole]", "values": [
      {"measurement": "fold decrease in activity compared to 10a", "setting": "[4]", "result": "5–8 fold"}
    ]},
    {"compound": "Brc1ccc2cc(-c3cc4ccc(Br)cc4[nH]3)[nH]c2c1", "note": "[10b, 6,6′-Dibromo-1H,1′H-2,2′-biindole]", "values": [
      {"measurement": "MIC", "setting": "[5]; [8]", "result": 16, "unit": "µg/mL"},
      {"measurement": "MIC", "setting": "[2]; [7]", "result": 16, "unit": "µg/mL"}
    ]},
    {"compound": "Brc1ccc2cc(-c3nc4ccccc4s3)[nH]c2c1", "note": "[22a, 2-(6-Bromo-1H-indol-2-yl)benzo[d]thiazole]", "values": [
      {"measurement": "fold decrease in activity compared to 10a", "setting": "[4]", "result": "5–8 fold"}
    ]},
    {"compound": "Brc1ccc2[nH]c(-c3cc4cc(Br)ccc4[nH]3)cc2c1", "note": "[10i, 5,5′-Bibromo-1H,1′H-2,2′-biindole]", "values": [
      {"measurement": "MIC", "setting": "[2]; [7]", "result": "> 64", "unit": "µg/mL"}
    ]},
    {"compound": "COc1cc(-c2cc3ccccc3[nH]2)ccc1-c1cc2ccc(Br)cc2[nH]1", "note": "[33e, 2-(4-(1H-Indol-2-yl)-2-methoxyphenyl)-6-bromo-1H-indole]", "values": [
      {"measurement": "fold more potent than 33c", "setting": "[4]", "result": "2–3 fold"}
    ]},
    {"compound": "Brc1cc2cc(-c3cc4cc(Br)c(Br)cc4[nH]3)[nH]c2cc1Br", "note": "[10l, 5,5′,6,6′-Tetrabromo-1H,1′H-2,2′-biindole]", "values": [
      {"measurement": "MIC", "setting": "[5]; [8]", "result": "> 64", "unit": "µg/mL"},
      {"measurement": "shift of MIC by verapamil", "setting": "[5]; absence vs presence of verapamil (200 mg/L)", "result": "at least fourfold"},
      {"measurement": "MIC", "setting": "[2]; [7]", "result": "> 64", "unit": "µg/mL"},
      {"measurement": "MIC", "setting": "[2]; minimum concentration to give >98% inhibition of growth", "result": "> 64", "unit": "µg/mL"}
    ]},
    {"compound": "Brc1ccc2[nH]c(-c3cc4ccc(Br)cc4[nH]3)cc2c1", "note": "[10c, 5,6-Bibromo-1H,1′H-2,2′-biiindole]", "values": [
      {"measurement": "MIC", "setting": "[2]; [7]", "result": 0.3, "unit": "µg/mL"}
    ]},
    {"compound": "2-(4-(1H-Indol-2-yl)-3-nitrophenyl)-6-bromo-1H-indole [33d]", "values": [
      {"measurement": "fold more potent than 33c", "setting": "[4]", "result": "2–3 fold"},
      {"measurement": "% Inhibition of MRSA PK", "setting": "[4]; at 10 μM (Table 4)", "result": 86.2, "unit": "%"},
      {"measurement": "pIC50", "setting": "[4]; triplicate 15-point titration", "result": 8.74}
    ]},
    {"compound": "CN[C@H](CC(C)C)C(=O)N[C@H]1C(=O)N[C@@H](CC(N)=O)C(=O)N[C@H]2C(=O)N[C@H]3C(=O)N[C@H](C(=O)N[C@H](C(=O)O)c4cc(O)cc(O)c4-c4cc3ccc4O)[C@H](O)c3ccc(c(Cl)c3)Oc3cc2cc(c3O[C@@H]2O[C@H](CO)[C@@H](O)[C@H](O)[C@H]2O[C@H]2C[C@](C)(N)[C@H](O)[C@H](C)O2)Oc2ccc(cc2Cl)[C@H]1O", "note": "[vancomycin, reference compound]", "values": [
      {"measurement": "MIC", "setting": "[5]; [7]", "result": 2, "unit": "µg/mL"},
      {"measurement": "MIC", "setting": "[5]; presence of verapamil (200 mg/L)", "result": 2, "unit": "µg/mL"},
      {"measurement": "MIC", "setting": "[6]", "result": 2, "unit": "µg/mL"}
    ]},
    {"compound": "Fc1ccc2[nH]c(-c3cc4ccc(Br)cc4[nH]3)cc2c1", "note": "[10e, 6′-Bromo-5-fluoro-1H,1′H-2,2′-biindole]", "values": [
      {"measurement": "MIC", "setting": "[2]; [7]", "result": 0.3, "unit": "µg/mL"}
    ]},
    {"compound": "5′,6-Dibromo-1-methyl-1H,2′H-2,2′-biindole [12b]", "values": [
      {"measurement": "% inhibition at the highest concentration tested", "setting": "[4]; @ 10 μM", "result": 25, "unit": "% @ 10 μM"}
    ]}
  ]
}
